Screening results deposited in PubChem BioAssay by several laboratories.
This is one part of a sample in which hits are shown more often than they occur.
HSF1 activator = HSF-1 activators, primary screen, NIH3T3-HGL cells, MG132 stress, luminescence, single point; NIH3T3-HGL HSF-1 luciferase reporter, 8 h; 100% = twice DMSO control signal; activation, % at 9 µM; actives 1.7% (n = 300,000); AID 504408, 2011;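 active = mean replicate activation of at least 50% with a set share of replicates each reaching 50%; inconclusive = only one of those two conditions met; inactive = mean below 50% and too few replicates reaching it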
T cruzi inh = inhibitors of intracellular T. cruzi growth, primary screen, luminescence, NIH3T3 host cells; T. cruzi beta-gal in NIH3T3, 90 h; inhibition, % (test concentration not listed); actives 1.4% (n = 300,000); AID 1885, 2009;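 active = mean inhibition across valid replicates above about 55%, limit read from the data; inconclusive = mean below that limit but half or more replicates reach it; inactive = mean below it, under half of replicates reach it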;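 also: signal also drops with host cell toxicity which is not excluded here; higher percent means less beta-gal luminescence so fewer parasites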
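System: Mouse NIH/3T3 fibroblasts infected with β-gal-expressing T. cruzi Tulahuen C4 | Quantity: NIH/3T3 cells, 5,000 per well | Reagent: 5000 reporter trypomastigotes per well | Dosing: Compound pinned at 50 nL/well, DMSO | Schedule: 3 h host attachment, then at least 90 h co-culture | Detection: GalScreen luminescence, 60 min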
Hsp70 activator = Hsp70 transcriptional activators, primary screen, cell-based, HeLa, Hsp70 promoter luciferase, luminescence, 10 µM | actives 0.04% (n = 200,000) | HeLa Hsp70 promoter luciferase reporter; scaled: vehicle 0, proteasome-inhibitor control 100% | activation, % at 10 µM;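 active = activation above the mean across all tested compounds plus 3 SD, cutoff set per campaign, cut at about 5.5% in these data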
L major viab = Leishmania major promastigote growth inhibition, primary screen | Leishmania major promastigotes, resazurin fluorescence viability | inhibition, % at 10 µM | actives 9% (n = 200,000) | AID 1063, 2008; in the data active = inhibition above about 50%;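 also: promastigotes grown with compound for 44 hours at 28 °C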
HSF1 inhib = HSF1 inhibitors in luciferase reporter cells, primary screen, cell-based, NIH3T3, luminescence; NIH3T3-HGL HSE-luciferase, MG132-induced, luminescence 8 h; hits give low values; AID 2098, 2009; actives 0.77% (n = 300,000); activity change, negative = inhibition, % at 7.5 µM (by protocol);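 active = more than half of replicate wells show activity change below -50%, luminescence cut by over half; inconclusive = some wells, but at most half, below -50%; inactive = no replicate well below -50%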;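 also: luciferase reports HSF-1 transcriptional activity via heat shock element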
Of the large screens only hits and unclear results are named; the others gave an inactive call.

O=C1NC(=O)N(Cc2ccc(F)cc2)C(=O)/C1=C\C=C\c1ccco1	HSF1 activator 81.9 (no result: Hsp70 activator, L major viab)
Cc1ccc(N2C(=O)NC(=O)/C(=C/C=C/c3ccco3)C2=O)cc1	HSF1 activator inconclusive, L major viab 83.0
CCCCCc1nc2c(c(=O)c3ccccc3n2C)c(=O)n1C1CCCCCC1	L major viab 98.5
CCC1C2Cn3c(nc4ccccc43)C1N(C)O2 (stereo unspecified)	none (no result: Hsp70 activator, L major viab)
c1ccc(CCN2CCC(N3CCN(c4ccccc4)CC3)CC2)cc1	L major viab 94.5
CCOC(=O)c1c(-n2c(C)cc(C=C3C(=O)NC(=O)NC3=O)c2C)sc2c1CCCC2	L major viab 83.9
CC1CCC(NCC(O)c2ccccc2)CC1 (stereo unspecified)	L major viab 71.2
COc1cccc(CCNCc2cccc(C(F)(F)F)c2)c1	T cruzi inh 64.1
O=C1NC(=O)N(c2ccccc2)C(=O)/C1=C\C=C\c1ccccc1	none (no result: Hsp70 activator, L major viab)
CCC(C)N1C(=O)/C(=C/c2ccc3c(c2)CCN3CCCCl)C(=O)NC1=S (stereo unspecified)	L major viab 55.4
Cc1c(N=Nc2c(O)n(Cc3ccccc3)c(=O)[nH]c2=O)c(=O)n(-c2ccccc2)n1C	none
CCCCNC(=S)N1CCn2cccc2C1c1cccnc1 (stereo unspecified)	T cruzi inh 64.6, L major viab 92.3
c1ccc(CCCN2CCN(CCOC(c3ccccc3)c3ccccc3)CC2)cc1	none (no result: Hsp70 activator, L major viab)
O=C(C1CCC(=O)N1C1CCCCC1)N1CCC2(CC1)OCCO2 (stereo unspecified)	none
O=C1NC(=O)C(CCc2ccncc2)(CCc2ccncc2)C(=O)N1CCc1ccccc1	none
CCN1CCN(C(=O)Cc2c(C)n(C(=O)c3ccc(Cl)cc3)c3ccc(OC)cc23)CC1	L major viab 98.3
CC(C)CCNC(=O)c1cc(C(=O)c2cc(Br)ccc2O)cn(CCC(C)C)c1=O	L major viab 83.4
Nc1c(C(=O)OCc2ccccc2)c2nc3ccccc3nc2n1Cc1cccs1	L major viab 69.2
CCOc1ccc(N2C(=O)/C(=C\c3cccs3)C(=O)NC2=S)cc1	L major viab 100.1
C=C(C)[C@@]12OC3(c4ccccc4)O[C@@H]1C1[C@@H]4O[C@]4(CO)[C@@H](O)[C@]4(O)C(=O)C(C)=C[C@H]4[C@@]1(O3)[C@H](C)[C@H]2OC(=O)/C=C/C=C/c1ccccc1 (stereo partly specified)	T cruzi inh 57.5 (no result: Hsp70 activator, L major viab)
CC(C)c1ccc(N2C(=O)NC(=O)/C(=C/C=C/c3ccco3)C2=O)cc1	L major viab 94.1
CC(=O)Nc1ccc(CC(=O)N2CCN(Cc3ccccc3)CC2)cc1	none (no result: Hsp70 activator, L major viab)
CC12CN3CC(C)(CN(C1)C3c1cccnc1)C2=O (stereo unspecified)	none
O=C(CN1CC(c2ccccc2)CC1=O)NCc1ccc(F)cc1 (stereo unspecified)	HSF1 inhib -66.3
COP(=S)(OC)c1c(C)nn(CCC#N)c1NC(=O)c1ccc(Cl)cc1	none (no result: Hsp70 activator, L major viab)
CCOc1c(Cl)cc(CNC(C)C(O)c2ccccc2)cc1OC (stereo unspecified)	none
CC(NCc1cccc(Cl)c1Cl)C(O)c1ccccc1 (stereo unspecified)	none
CNC(=S)N1CC2CC(C1)c1cccc(=O)n1C2 (stereo unspecified)	none
CCC(C)OC(=O)c1c(N)n(Cc2cccs2)c2nc3ccccc3nc12 (stereo unspecified)	L major viab 90.8
CCCCSC1=NN1c1nc(N)nc(C)c1CC	none
COC(=O)C1=C(c2ccc(S(C)(=O)=O)cc2)C[C@@H]2CC[C@H]1N2C(=O)N1CCC(C)CC1	none (no result: Hsp70 activator, L major viab)
C(=NC12CN3CN(CN(C3)C1)C2)c1cccs1	none
C=CCn1c(O)c(C(C)=NCc2cc(OC)cc(OC)c2)c(=O)[nH]c1=O	none
O=C1NC(=O)C(CCc2ccncc2)(Cc2ccc3c(c2)OCO3)C(=O)N1CCc1ccccc1 (stereo unspecified)	L major viab 99.8
COC(=O)[C@]12OC[C@]34C([C@@H](O)[C@@H]1O)[C@]1(C)CC(=O)C(O)=C(C)[C@@H]1C[C@H]3OC(=O)[C@H](O)[C@@H]24 (stereo partly specified)	HSF1 inhib -68.9 (no result: Hsp70 activator, L major viab)
CC(C)NC(=O)c1ccc(N2CC3CC(C2)c2cccc(=O)n2C3)c([N+](=O)[O-])c1 (stereo unspecified)	none
O=C(c1ccc2c(c1)OCO2)N1CCC2(CC1)OCCO2	HSF1 inhib -68.1
